From PubChem
Rows were chosen to be rich in hits. Some 3.8% of all compounds tested hit in one or more screens of this group.
RAM network inh = inhibitors of the yeast RAM network, primary screen, dse1pr::URA3 reporter, 5-FOA selection | inhibition, % at 50 µM | 190,000 tested, 1.8% active | AID 868, 2007 | S. cerevisiae dse1pr::URA3 reporter, 5-FOA growth OD615, 2 d; analog-sensitive cbk1-as2 kinase mutant strain;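 active means inhibition above a set limit, 3 SD over mean compound inhibition, cut at about 8.4% in these data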;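 further: 0% = DMSO-only wells with no growth and 100% = 10 µM 1-NA-PP1 full growth; inhibition rescues growth on 5-FOA so higher OD means more RAM inhibition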
Yeast growth inh = growth inhibitors of yeast BB579 in restrictive medium, primary screen, yeast lifespan-shortening project, S. cerevisiae; OD615, 48 h; inhibition, % at 10 µM; 140,000 tested, 0.51% active; AID 804, 2007;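 active means inhibition above a set limit, 3 SD over the mean compound inhibition, cut at about 44% in these data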
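System: Saccharomyces cerevisiae DeaD strain BB579, replicative lifespan model yeast | Buffer or medium: Restrictive glucose-based CSMM-D medium | Times: 4 h preincubation and 48 h exposure at 30 °C | Detection: OD615 turbidity measurement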
Yeast lifespan up = compounds extending yeast replicative lifespan, primary screen, S. cerevisiae, OD615; S. cerevisiae growth with nicotinamide; deaD strain in restrictive glucose medium; inhibition of the nicotinamide effect, % at 10 µM; 130,000 tested, 0.68% active;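 active means inhibition above a set limit, placed 3 SD over the median of all compounds, cut at about 26% in these data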;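 further: 0% = nicotinamide-treated wells and 100% = cells grown without nicotinamide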
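Measured by: optical density (absorbance) at 615 nm; System: modified budding yeast, DeaD strain; Medium: restrictive CSMM-D dextrose medium; Timing: 4 h preincubation then 48 h treatment at 30 °C.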
Measles CPE = compounds protecting cells from measles virus cytopathic effect, primary screen, measles RdRp inhibitor project, single point, MLSMR library, absorbance; Measles virus-infected cells, CPE protection; protection (pct of control), % at 4 µM; 140,000 tested, 1.5% active; AID 841, 2007; in the data active means protection mostly above about 24%, no sharp cut-off; inactive means mostly below about 26%
Numbers without * were called inactive; . = not tested or not shown.

SMILES | RAM network inh | Yeast growth inh | Yeast lifespan up | Measles CPE
Cc1ccc(CC(=O)Nc2ccc(F)c([N+](=O)[O-])c2)cc1 | 3 | -35 | 2 | 35*
Cc1cc(N2CCOCC2)ccc1/C=C\[N+](=O)[O-] | -1 | 9 | 34* | 6
Cc1nnc(C)n1N1C(=O)c2cccc3cccc(c23)C1=O | -1 | -4 | 0 | 49*
OC1CCN(c2cc(-c3ccccc3)nc3cc(-c4ccc(F)cc4)nn23)CC1 | 9.6* | . | . | .
CCC(C)(C)n1nnnc1C(c1cc(OC)ccc1OC)N1CCC(C(N)=O)CC1 (stereo not drawn) | 1 | -8 | . | 15
C/C(N)=C(/C#N)C(=O)CSc1nc(C2CCCCC2)n(-c2ccccc2)n1 | 0 | 13 | 59* | 1
CS(=O)(=O)c1ccc(C(=O)OCC(=O)NC(=O)C2CCCCC2)cc1[N+](=O)[O-] | 2 | . | . | .
CC(C)COP(=O)(OCC(C)C)C(Nc1ccccc1)c1ccc(F)cc1 (stereo not drawn) | 1 | -36 | 6 | 4
CN1CCN(S(=O)(=O)c2ccc(Oc3ccc(F)c(Cl)c3)nc2)CC1 | 1 | . | . | .
COc1ccc2c(C)cc(Sc3nnnn3-c3ccccc3)nc2c1 | 3 | 2 | -3 | 53*
O=C1CC(NNc2nc3ccccc3s2)C(=O)N1c1ccccc1 (stereo not drawn) | 5 | -52 | -15 | 16
Cc1cc(C)n(-c2ccc(C(=O)OCC(=O)NC(c3ccccc3)c3ccccc3)cc2)n1 | 6 | -51 | 5 | 51*
Cc1ccc(CNC(=O)C(=O)NCC2OCCN2C(=O)c2cccs2)cc1 (stereo not drawn) | 9.5* | -7 | -3 | 15
COc1ccc(-n2c(C)c(C(C)=O)c3cc(OCC(N)=O)ccc32)cc1 | 8.8* | . | . | .
CCS(=O)(=O)c1nc(S(=O)(=O)c2ccc(Cl)cc2)c(N2CCc3ccccc3C2)s1 | 7 | -43 | 3 | 2
c1ccc2nc3c(nc2c1)[nH]c1ccccc13 | 4 | 77* | . | 12
Cc1cccc(-c2noc(CN(C)S(=O)(=O)c3cc(Cl)ccc3Cl)n2)c1 | 8.6* | -42 | -10 | 20
CCCn1c(-c2ccc[nH]c2=O)nc2cc(C)c(C)cc21 | 0 | . | . | .
O=S(=O)(Nc1nc(-c2sccc2Cl)cs1)c1cc(Cl)ccc1Cl | 3 | -24 | 46* | 8
CC(C)COP(=O)(CNC(=O)CN1C(=O)c2ccccc2S1(=O)=O)OCC(C)C | -1 | -41 | 5 | 4
O=C(CCN1C(=O)S/C(=C/c2ccc(Cl)cc2)C1=O)N1CCOCC1 | 1 | -48 | -4 | 42*
CCCCC(C)(O)C/C=C/[C@H]1[C@H](O)CC(=O)[C@@H]1CCCCCCC(=O)OC (stereo partly drawn) | 1 | -39 | 32* | 48
O=C(CN1CCN(S(=O)(=O)c2cc(Cl)ccc2Cl)CC1)Nc1ccc2c(c1)OCCO2 | 1 | -42 | -12 | 42*
COc1cccc(N=c2oc3ccc(OC)cc3cc2-c2nc3ccccc3[nH]2)c1 | 5 | -38 | -20 | 47*
CCC(C)N(C(=O)CSc1ccc(NC(C)=O)cc1)C1CCS(=O)(=O)C1 (stereo not drawn) | 1 | . | . | .
SMILES | RAM network inh | Yeast growth inh | Yeast lifespan up | Measles CPE
COc1ccc(OC)c(N(CC(=O)Nc2ccccc2C(=O)NCc2ccco2)S(C)(=O)=O)c1 | 1 | -34 | -14 | 8
CCn1c(CNc2ccc(Cl)cc2)nnc1SCc1ccccc1 | 0 | -34 | 6 | 46*
Cc1cc(C)nc(NC2=NCCN2C(=S)Nc2c(C)cccc2C)n1 | 2 | . | . | .
COc1cc(C2Nc3cccc4cccc(c34)N2)cc(OC)c1O | 9.3* | -30 | 7 | 23
COc1ccc(-c2csc(CCn3nc(C)cc3C)n2)cc1 | -1 | . | . | .
Cc1ccc(Cn2nnnc2CN2CCC(NC(=O)C(C)(C)C)CC2)cc1 | 0 | . | . | .
CC(C)(C)c1cc(CN2CCN(CCO)CC2)cc(C(C)(C)C)c1O | 1 | -15 | 32* | 2
Cc1ccc(C2(CCNCc3ccc(N(C)C)cc3)CCOC(C(C)C)C2)cc1 (stereo not drawn) | 0 | . | . | .
O=c1[nH]c(=O)n(Cc2ccco2)c2c1C(C(F)(F)F)(C(F)(F)F)N=C(c1ccc(F)cc1)N2 | 8.8* | -63 | 2 | 15
NS(=O)(=O)c1ccc(Cc2ncc(C(F)(F)F)cc2Cl)s1 | 1 | -31 | 1 | 3
O=C(N[C@@H](Cc1c[nH]c2ccccc12)C(=O)O)c1ccc(Cl)cc1 | 8.9* | . | . | .
COc1ccc(C2C(C(=O)OC(C)C)=C(C)N=c3s/c(=C\c4cccs4)c(=O)n32)cc1 (stereo not drawn) | 2 | -50 | -9 | 45*
O=C(NCCC(c1ccccc1)c1ccccc1)c1ccc(Br)o1 | 10* | -32 | -4 | 2
[O-]/[N+](=C/c1ccc(F)cc1)c1ccccc1 | 1 | -30 | -23 | 32
CCC(=Nc1ccc(N)cc1)C1=C(O)C(C(=O)OC)C(C)(C)CC1=O (stereo not drawn) | 3 | -8 | 30* | 6
O=C(O)CCNC(=O)c1ccc(Br)o1 | 0 | -15 | 2 | 6
CCOC(=O)c1sc(NC(=O)c2ccc(S(=O)(=O)N(C)C)cc2)nc1C | 10* | -44 | -15 | 4
Oc1ccc2ccccc2c1/C=N/c1nc2c(s1)CCCC2 | 6 | -21 | 33* | 2
COC(=O)CC1COc2ccccc2N1C(=O)c1cccc(Cl)c1 (stereo not drawn) | 1 | -19 | -2 | 26*
COc1ccc(Cn2c(C3CC3)nc3ccc(NC(C)=O)cc3c2=O)cc1 | 10* | -42 | 6 | 9
COc1cc(-c2nnc(-c3cc(OC)c(OC)c(OC)c3)o2)cc(OC)c1OC | 5 | -35 | . | 4
CCOC(=O)Cn1c(S(=O)(=O)Cc2ccc(F)cc2)nc(-c2ccccc2)c1-c1ccccc1 | 4 | -36 | -6 | 52*
O=C1CC(N2CCCc3ccccc32)C(=O)N1c1ccccc1Cl (stereo not drawn) | 2 | -27 | . | 20
O=C(CN(Cc1ccco1)C(=O)CNS(=O)(=O)c1ccccc1)NCc1ccccc1 | -1 | -35 | -7 | 14
O=c1c2ccccc2cnn1Cc1n[nH]c(=S)n1-c1ccccc1Cl | 1 | -8 | 3 | 9
COc1c(Br)cc(Br)cc1/C=N/n1c(C)nnc1C | 0 | -79 | 37* | 28
CCN(C(=O)CSC1=Nc2ccccc2C2CC=NN12)C1CCS(=O)(=O)C1 (stereo not drawn) | 0 | . | . | .
CCOC(=O)Cc1csc(N)n1 | 0 | -15 | -2 | 4
O=[N+]([O-])c1cc(S(=O)(=O)Nc2ccccc2)ccc1NCc1ccccc1 | 7 | 0 | 5 | 37*
O=C1CC(N2CCN(c3nc4ccccc4s3)CC2)C(=O)N1Cc1cccs1 (stereo not drawn) | 0 | 98* | -26 | 14
